Data reported in ChEMBL document CHEMBL1909539, “Reappraising the structures and distribution of metabolites from black aspergilli containing uncommon 2-benzyl-4H-pyran-4-one and 2-benzylpyridin-4(1H)-one systems” (J Nat Prod, 2011).
Activity calls are given as the source filed them. No cut-off for these calls is given here.

How the values were obtained:
Format in all cases: functional, organism-based
Aspergillus flavus [1] = experiment: Antifungal activity against Aspergillus flavus NRRL A1120 at 10 ug/ml after 48 hrs
How it was run: (§1)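 Yeasts and Aspergillus cultures were dispensed into 96-well plates and compound in DMSO was added (1% DMSO final). Plates were shaken orbitally and OD600 was read at start. After 48 h at 37 °C, humidified, OD600 was read again, and activity was calculated as the change in optical density.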

Aspergillus flavus [2] = experiment: Antifungal activity against Aspergillus flavus NRRL A1120 at 100 ug/ml after 48 hrs; how it was run: as §1
Candida albicans [3] = experiment: Antifungal activity against Candida albicans ATCC 38245 at 100 ug/ml after 48 hrs; how it was run: as §1
Candida parapsilosis = experiment: Antifungal activity against Candida parapsilosis ATCC 12969 at 100 ug/ml after 48 hrs; how it was run: as §1
Aspergillus fumigatus [4] = experiment: Antifungal activity against Aspergillus fumigatus NRRL A1100 at 10 ug/ml after 48 hrs; how it was run: as §1
Aspergillus fumigatus [5] = experiment: Antifungal activity against Aspergillus fumigatus NRRL A1100 at 100 ug/ml after 48 hrs; how it was run: as §1
Pichia kudriavzevii [6] = experiment: Antifungal activity against Candida krusei ATCC 27803 at 10 ug/ml after 48 hrs; how it was run: as §1
Pichia kudriavzevii [7] = experiment: Antifungal activity against Candida krusei ATCC 27803 at 100 ug/ml after 48 hrs; how it was run: as §1
Candida tropicalis = experiment: Antifungal activity against Candida tropicalis ATCC 12968 at 100 ug/ml after 48 hrs; how it was run: as §1
Nakaseomyces glabratus = experiment: Antifungal activity against Candida glabrata NRRL Y-65 at 100 ug/ml after 48 hrs; how it was run: as §1
Escherichia coli [8] = experiment: Antibacterial activity against Escherichia coli ATCC 11775 at 100 ug/ml after 24 hrs
How it was run: (§2)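 Broth growth assay in 96-well plates with test compounds added from DMSO stocks (final DMSO 1%). OD600 was read after brief orbital shaking, then again after 24 h incubation at 37 °C in a humidified incubator. Activity was taken as the change in OD600 between the two readings.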

Acinetobacter baumannii [9] = experiment: Antibacterial activity against Acinetobacter baumannii ATCC BAA-1605 at 100 ug/ml after 24 hrs; how it was run: as §2
Escherichia coli [10] = experiment: Antibacterial activity against Escherichia coli ATCC 10798 at 100 ug/ml after 24 hrs; how it was run: as §2
Klebsiella pneumoniae [11] = experiment: Antibacterial activity against Klebsiella pneumoniae ATCC 33495 at 100 ug/ml after 24 hrs; how it was run: as §2
[12] = tested on: Staphylococcus epidermidis; experiment: Antibacterial activity against Staphylococcus epidermidis ATCC 12228 at 100 ug/ml after 24 hrs; how it was run: as §2
Staphylococcus aureus [13] = experiment: Antibacterial activity against Staphylococcus aureus ATCC 25293 at 100 ug/ml after 24 hrs; how it was run: as §2
Enterobacter cloacae = experiment: Antibacterial activity against Enterobacter cloacae ATCC 13047 at 100 ug/ml after 24 hrs; how it was run: as §2
Candida albicans [14] = experiment: Potentiation of antifungal activity of imidazole against Candida albicans ATCC 38245 by broth microdilution assay
Klebsiella pneumoniae [15] = experiment: Antibacterial activity against Klebsiella pneumoniae ATCC 51503 at 100 ug/ml after 24 hrs; how it was run: as §2
Pseudomonas aeruginosa = experiment: Antibacterial activity against Pseudomonas aeruginosa ATCC 10145 at 100 ug/ml after 24 hrs; how it was run: as §2
Acinetobacter baumannii [16] = experiment: Antibacterial activity against Acinetobacter baumannii ATCC 19606 at 100 ug/ml after 24 hrs; conditions: ATCC 19606 = CIP 70.34 = JCM 6841; how it was run: as §2
Burkholderia cepacia = experiment: Antibacterial activity against Burkholderia cepacia ATCC 25608 at 100 ug/ml after 24 hrs; how it was run: as §2
Staphylococcus aureus [17] = experiment: Antibacterial activity against Staphylococcus aureus ATCC 700787 at 100 ug/ml after 24 hrs; how it was run: as §2

CCOC(=O)c1coc(-c2ccccc2)cc1=O
inhibition (Aspergillus flavus [1]): Active
inhibition (Aspergillus flavus [2]): Active
inhibition (Candida albicans [3]): Active
inhibition (Candida parapsilosis): Active
inhibition (Aspergillus fumigatus [4]): Active
inhibition (Aspergillus fumigatus [5]): Active
inhibition (Pichia kudriavzevii [6]): Active
inhibition (Pichia kudriavzevii [7]): Active
inhibition (Candida tropicalis): Active
inhibition (Nakaseomyces glabratus): Active

COC(=O)c1coc(Cc2ccccc2)cc1=O
inhibition (Aspergillus flavus [1]): Active
inhibition (Aspergillus flavus [2]): Active
inhibition (Candida albicans [3]): Active
inhibition (Candida parapsilosis): Active
inhibition (Escherichia coli [8]): inactive
inhibition (Acinetobacter baumannii [9]): inactive
inhibition (Escherichia coli [10]): inactive
inhibition (Klebsiella pneumoniae [11]): inactive
inhibition [12]: inactive
inhibition (Staphylococcus aureus [13]): inactive
inhibition (Enterobacter cloacae): inactive
Activity (Candida albicans [14]): inactive
inhibition (Klebsiella pneumoniae [15]): inactive
inhibition (Aspergillus fumigatus [5]): Active
inhibition (Pseudomonas aeruginosa): inactive
inhibition (Acinetobacter baumannii [16]): inactive
inhibition (Pichia kudriavzevii [7]): Active
inhibition (Burkholderia cepacia): inactive
inhibition (Candida tropicalis): Active
inhibition (Staphylococcus aureus [17]): inactive
inhibition (Nakaseomyces glabratus): Active

C[C@@H](CC(=O)NC(=O)c1coc(Cc2ccccc2)cc1=O)C(=O)O
inhibition (Escherichia coli [8]): inactive
inhibition (Acinetobacter baumannii [9]): inactive
inhibition (Escherichia coli [10]): inactive
inhibition (Klebsiella pneumoniae [11]): inactive
inhibition [12]: inactive
inhibition (Staphylococcus aureus [13]): inactive
inhibition (Enterobacter cloacae): inactive
Activity (Candida albicans [14]): inactive
inhibition (Klebsiella pneumoniae [15]): inactive
inhibition (Pseudomonas aeruginosa): inactive
inhibition (Acinetobacter baumannii [16]): inactive
inhibition (Burkholderia cepacia): inactive
inhibition (Staphylococcus aureus [17]): inactive

COC(=O)[C@@H](C)CC(=O)NC(=O)c1coc(Cc2ccccc2)cc1=O
Activity (Candida albicans [14]): inactive

C[C@@H](CC(=O)NC(=O)c1cn(-c2ccccc2)c(Cc2ccccc2)cc1=O)C(=O)O
inhibition (Escherichia coli [8]): inactive
inhibition (Acinetobacter baumannii [9]): inactive
inhibition (Escherichia coli [10]): inactive
inhibition (Klebsiella pneumoniae [11]): inactive
inhibition [12]: inactive
inhibition (Staphylococcus aureus [13]): inactive
inhibition (Enterobacter cloacae): inactive
inhibition (Klebsiella pneumoniae [15]): inactive
inhibition (Pseudomonas aeruginosa): inactive
inhibition (Acinetobacter baumannii [16]): inactive
inhibition (Burkholderia cepacia): inactive
inhibition (Staphylococcus aureus [17]): inactive

NC(=O)c1coc(Cc2ccccc2)cc1=O
inhibition (Escherichia coli [8]): inactive
inhibition (Acinetobacter baumannii [9]): inactive
inhibition (Escherichia coli [10]): inactive
inhibition (Klebsiella pneumoniae [11]): inactive
inhibition [12]: inactive
inhibition (Staphylococcus aureus [13]): inactive
inhibition (Enterobacter cloacae): inactive
Activity (Candida albicans [14]): inactive
inhibition (Klebsiella pneumoniae [15]): inactive
inhibition (Pseudomonas aeruginosa): inactive
inhibition (Acinetobacter baumannii [16]): inactive
inhibition (Burkholderia cepacia): inactive
inhibition (Staphylococcus aureus [17]): inactive

NC(=O)c1cn(-c2ccc(F)cc2)c(Cc2ccccc2)cc1=O
inhibition (Escherichia coli [8]): inactive
inhibition (Acinetobacter baumannii [9]): inactive
inhibition (Escherichia coli [10]): inactive
inhibition (Klebsiella pneumoniae [11]): inactive
inhibition [12]: inactive
inhibition (Staphylococcus aureus [13]): inactive
inhibition (Enterobacter cloacae): inactive
inhibition (Klebsiella pneumoniae [15]): inactive
inhibition (Pseudomonas aeruginosa): inactive
inhibition (Acinetobacter baumannii [16]): inactive
inhibition (Burkholderia cepacia): inactive
inhibition (Staphylococcus aureus [17]): inactive
